Results as given in ChEMBL document CHEMBL1152866, “Modulation of gene expression via disruption of NF-kappaB signaling by a bacterial small molecule” (Science, 2008).
Active and inactive are the calls of the source.

Experiments:
[1] = system: MEF; test: Effect on TNF-induced c-jun mRNA expression in MEF by Northern blot analysis; assay type: functional, cell-based; conditions: Mus musculus
[2] = species on record: Mus musculus; test: Suppression of LPS-induced TNF expression in C57BL/6 transgenic mouse bearing TNF-reporter after 2 hrs by luciferase reporter gene assay; assay type: functional, organism-based
In short: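 Animals received an injection of vehicle, LPS, C12, or LPS plus C12. Whole-animal bioluminescence was recorded 2 hours after injection as the read-out of reporter activity.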

[3] = molecular target: Transcription factor p65 (Mus musculus) (UniProt Q04207); test: Inhibition of LPS-induced RelA phosphorylation in [32P]orthophosphate metabolically labelled mouse BMDM assessed as phosphorylated IkappaBbeta/RelA binding measured up to 120 mins in absence of IkappaBalpha by SDS-PAGE and autoradiography
Chain of Transcription factor p65 (Mus musculus) (Q04207 whole entry): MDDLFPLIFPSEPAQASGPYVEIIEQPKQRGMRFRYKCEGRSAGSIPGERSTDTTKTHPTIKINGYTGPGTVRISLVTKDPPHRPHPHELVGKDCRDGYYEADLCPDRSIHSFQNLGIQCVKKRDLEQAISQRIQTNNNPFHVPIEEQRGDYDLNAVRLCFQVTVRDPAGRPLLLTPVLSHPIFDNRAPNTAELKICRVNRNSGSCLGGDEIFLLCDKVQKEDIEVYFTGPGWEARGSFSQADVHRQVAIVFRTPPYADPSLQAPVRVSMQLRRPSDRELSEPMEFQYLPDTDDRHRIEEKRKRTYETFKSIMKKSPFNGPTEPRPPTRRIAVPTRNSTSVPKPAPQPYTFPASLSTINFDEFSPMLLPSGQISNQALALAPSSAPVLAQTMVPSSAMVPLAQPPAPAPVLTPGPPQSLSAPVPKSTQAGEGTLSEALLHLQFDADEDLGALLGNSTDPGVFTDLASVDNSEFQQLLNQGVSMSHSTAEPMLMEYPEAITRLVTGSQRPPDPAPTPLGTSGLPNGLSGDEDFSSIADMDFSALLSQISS

[4] = system: MEF; test: Effect on TNF-induced MCP1 mRNA expression in MEF by Northern blot analysis; assay type: functional, cell-based; conditions: Mus musculus
[5] = molecular target: Transcription factor p65 (Homo sapiens) (UniProt Q04206); test: Inhibition of TNF-induced RelA phosphorylation in human bronchial epithelial cells up to 120 mins by Western blot analysis; assay type: cell-based; conditions: Epithelial cell
Chain of Transcription factor p65 (Homo sapiens) (Q04206 whole entry): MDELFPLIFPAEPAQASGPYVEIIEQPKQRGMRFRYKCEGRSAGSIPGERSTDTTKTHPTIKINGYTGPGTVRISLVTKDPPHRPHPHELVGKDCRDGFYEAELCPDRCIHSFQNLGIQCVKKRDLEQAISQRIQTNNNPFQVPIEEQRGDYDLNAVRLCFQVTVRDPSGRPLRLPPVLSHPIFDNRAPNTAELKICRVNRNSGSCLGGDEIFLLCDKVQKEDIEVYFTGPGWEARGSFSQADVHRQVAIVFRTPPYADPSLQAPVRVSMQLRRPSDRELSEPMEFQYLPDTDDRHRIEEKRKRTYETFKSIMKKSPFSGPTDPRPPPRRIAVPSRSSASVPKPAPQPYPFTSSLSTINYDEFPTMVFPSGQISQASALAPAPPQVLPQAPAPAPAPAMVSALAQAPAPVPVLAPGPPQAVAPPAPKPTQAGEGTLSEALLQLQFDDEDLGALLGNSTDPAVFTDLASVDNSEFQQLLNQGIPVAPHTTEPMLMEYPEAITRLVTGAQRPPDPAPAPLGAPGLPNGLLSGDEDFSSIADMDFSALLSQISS

[6] = molecular target: T1, Inhibitor of nuclear factor kappa-B kinase subunit alpha (Mus musculus) (UniProt Q60680); test: Inhibition of TNF-induced IkappaBalpha phosphorylation in mouse MEF up to 120 mins by Western blot analysis
T1 sequence (whole entry): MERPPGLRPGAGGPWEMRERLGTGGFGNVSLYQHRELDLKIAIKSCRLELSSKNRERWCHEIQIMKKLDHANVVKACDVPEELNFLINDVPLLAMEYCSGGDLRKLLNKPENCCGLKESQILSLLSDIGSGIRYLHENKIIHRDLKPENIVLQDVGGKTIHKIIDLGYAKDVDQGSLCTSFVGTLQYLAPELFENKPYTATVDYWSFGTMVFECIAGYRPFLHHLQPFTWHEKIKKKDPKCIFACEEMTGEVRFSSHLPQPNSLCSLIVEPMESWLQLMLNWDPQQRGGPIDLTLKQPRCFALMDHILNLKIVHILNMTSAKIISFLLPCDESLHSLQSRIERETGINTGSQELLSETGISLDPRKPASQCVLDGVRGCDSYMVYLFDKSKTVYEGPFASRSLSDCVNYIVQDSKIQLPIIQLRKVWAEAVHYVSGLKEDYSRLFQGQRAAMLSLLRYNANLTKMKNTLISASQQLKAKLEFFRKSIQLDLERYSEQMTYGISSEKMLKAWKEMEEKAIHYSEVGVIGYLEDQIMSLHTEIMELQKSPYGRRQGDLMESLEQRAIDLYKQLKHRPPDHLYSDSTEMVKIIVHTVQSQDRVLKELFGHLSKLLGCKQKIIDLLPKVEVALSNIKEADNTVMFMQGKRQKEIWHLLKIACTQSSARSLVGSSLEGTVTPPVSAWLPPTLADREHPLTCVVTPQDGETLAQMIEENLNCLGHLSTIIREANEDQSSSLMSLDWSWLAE

[7] = system: BMDM; test: Inhibition of LPS-induced IRF-1 mRNA expression in mouse BMDM up to 3 hrs by Northern blot analysis; assay type: functional, cell-based
[8] = molecular target: T2, Inhibitor of nuclear factor kappa-B kinase subunit alpha (Homo sapiens) (UniProt O15111); test: Inhibition of IkappaBalpha phosphorylation in human bronchial epithelial cells assessed after 2 hrs by Western blot analysis; assay type: cell-based; conditions: Epithelial cell
T2 sequence (whole entry): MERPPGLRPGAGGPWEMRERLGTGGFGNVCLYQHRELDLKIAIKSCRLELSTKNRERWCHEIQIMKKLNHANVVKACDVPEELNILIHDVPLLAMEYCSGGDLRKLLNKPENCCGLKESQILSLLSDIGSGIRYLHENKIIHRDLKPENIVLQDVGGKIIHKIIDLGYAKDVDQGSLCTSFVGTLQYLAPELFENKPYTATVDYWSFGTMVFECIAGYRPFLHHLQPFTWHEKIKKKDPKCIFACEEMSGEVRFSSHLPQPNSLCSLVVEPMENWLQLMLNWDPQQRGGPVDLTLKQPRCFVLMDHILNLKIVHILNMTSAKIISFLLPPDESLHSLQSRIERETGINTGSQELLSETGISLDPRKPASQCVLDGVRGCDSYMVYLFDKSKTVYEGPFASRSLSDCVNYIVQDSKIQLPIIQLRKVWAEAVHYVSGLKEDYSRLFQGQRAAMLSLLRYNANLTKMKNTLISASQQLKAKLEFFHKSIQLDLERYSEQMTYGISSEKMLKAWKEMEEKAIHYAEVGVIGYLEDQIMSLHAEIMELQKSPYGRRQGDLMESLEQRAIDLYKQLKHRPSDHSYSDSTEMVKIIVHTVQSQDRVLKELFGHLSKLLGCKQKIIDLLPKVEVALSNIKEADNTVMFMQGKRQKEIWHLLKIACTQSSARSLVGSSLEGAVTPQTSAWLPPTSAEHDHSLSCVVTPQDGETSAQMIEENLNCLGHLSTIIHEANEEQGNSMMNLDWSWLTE
In short: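 WI38 lung fibroblasts and bronchial epithelial cells were stimulated for 2 hours. The same Western blot was probed for PARP cleavage, total IκBα and phosphorylated IκBα.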

[9] = molecular target: MAP kinase p38 (Mus musculus) (UniProt P47811+O08911+Q9WUI1+Q9Z1B7); test: Inhibition of LPS-induced p38 phosphorylation in C57BL/6 mouse alveolar macrophages measured up to 120 mins by Western blot analysis
[10] = system: Macrophage; test: Inhibition of LPS-induced TNF mRNA expression in mouse alveolar macrophages after 90 mins by Northern blot analysis; assay type: functional, cell-based
[11] = system: BMDM; test: Inhibition of heat-killed Staphylococcus aureus-induced RANTES mRNA expression in mouse BMDM by Northern blot analysis; assay type: functional, cell-based
[12] = system: MEF; test: Effect on TNF-induced IkappaBalpha mRNA expression in MEF by Northern blot analysis; assay type: functional, cell-based; conditions: Mus musculus
[13] = system: MEF; test: Inhibition of TNF-induced IkappaBalpha expression in mouse MEF up to 120 mins by Western blot analysis; assay type: functional, cell-based
[14] = system: BMDM; test: Inhibition of heat-killed Staphylococcus aureus-induced c-jun mRNA expression in mouse BMDM by Northern blot analysis; assay type: functional, cell-based
[15] = molecular target: Transcription factor p65 (Mus musculus) (UniProt Q04207); test: Inhibition of LPS-induced RelA phosphorylation in mouse BMDM treated 2 hrs after LPS challenge measured up to 120 mins by Western blot analysis
[16] = system: Macrophage; test: Inhibition of LPS-induced IkappaBalpha expression in C57BL/6 mouse alveolar macrophages measured up to 120 mins by Western blot analysis; assay type: functional, cell-based
[17] = system: BMDM; test: Inhibition of heat-killed Staphylococcus aureus-induced MCP-1 mRNA expression in mouse BMDM by Northern blot analysis; assay type: functional, cell-based
[18] = system: BMDM; test: Inhibition of LPS-induced IFNbeta mRNA expression in mouse BMDM up to 3 hrs by Northern blot analysis; assay type: functional, cell-based
[19] = molecular target: T2, Inhibitor of nuclear factor kappa-B kinase subunit alpha (Homo sapiens); test: Inhibition of TNF-induced IkappaBalpha phosphorylation in human bronchial epithelial cells up to 120 mins by Western blot analysis; assay type: cell-based; conditions: Epithelial cell
[20] = system: MEF; test: Inhibition of LPS-induced c-jun mRNA expression in MEF after 90 mins by Northern blot analysis; assay type: functional, cell-based; conditions: Mus musculus
[21] = species on record: Mus musculus; test: Inhibition of IKK activity in LPS-induced mouse BMDM assessed as reduction in phosphorylation of IkappaBalpha treated 2 hrs after LPS challenge measured up to 120 mins by immunoblot analysis

Measured: Activity

CCCCCCCCCC(=O)CC(=O)N[C@H]1CCOC1=O
active: [1] | [2] | [3] | [4] | [5] | [6] | [7] Dose-dependent effect | [8] | [9] | [10] Dose-dependent effect | [11] | [12] | [13] | [14] | [15] | [16] | [17] | [18] Dose-dependent effect | [19] | [20] Dose-dependent effect | [21]
